Data published in paper PMC9076119 (RSC Advances, 2019).
Read-outs that look alike come from different tables or passages of the source.

Columns and labels:
[1] = test system: P. falciparum strain 3D7; test: P. falciparum growth inhibition assay; format: cell-based, Plasmodium falciparum
In short: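 3D7 parasites kept in human erythrocytes (4% hematocrit) in RPMI with 0.5% albumax and synchronized by repeated sorbitol treatment. Assay wells used complete medium, 2% hematocrit and parasitemia ≤1%. Test compound (0–100 μM final) was added to 8–10 h rings, with a DMSO solvent control. Growth ran 52 h, then SYBR green DNA fluorescence was read. Triplicate wells; experiment repeated twice.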

[2] = test system: 3D7 Plasmodium parasites; test: Effect on parasite morphology and development; format: cell-based, Plasmodium falciparum; conditions: at their IC50 value concentration, ring stage (8–10 h) 3D7 parasites treated
In short: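 Sorbitol-synchronised P. falciparum 3D7 cultured in human erythrocytes (4% hematocrit) in RPMI with 0.5% albumax. Ring-stage (8–10 h) parasites treated with test compound, E-64 or solvent alone as control. Light microscopy of parasitized RBCs at several time points after treatment, following progression from ring to trophozoite to schizont to merozoites and reinvasion of fresh RBCs as new rings.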

[3] = Plasmodium falciparum, 3D7, read-out: Inhibition of P. falciparum EC50, 3D7 culture, ring stage 8–10 h, 52 h growth, SYBR green

Structure (SMILES)	EC50 [1, 3]	New ring formation [2]	EC50 ([1]; read-out: Inhibition of P. falciparum EC50, 3D7 culture, ring stage 8–10 h, 52 h growth, SYBR green)
FC(F)(F)c1cccc(-n2cc(COc3ccnc4cc(Cl)ccc34)nn2)c1 [Compound T1, 7-Chloro-4-({1-[3-(trifluoromethyl)phenyl]-1H-1,2,3-triazol-4yl}methoxy) quinoline]	49.5 µM		
Fc1ccc(-n2cc(COc3ccnc4cc(Cl)ccc34)nn2)cc1F [Compound T4, 7-Chloro-4-{[1-(3,4-difluorophenyl)-1H-1,2,3-triazol-4-yl]methoxy} quinoline]	21.9 µM	few new rings	
Fc1ccccc1-n1cc(COc2ccnc3cc(Cl)ccc23)nn1 [Compound T5, 7-Chloro-4-{[1-(2-fluorophenyl)-1H-1,2,3-triazol-4-yl]methoxy} quinoline]	49.5 µM		66.6 µM
Fc1ccc(-n2cc(COc3ccnc4cc(Cl)ccc34)nn2)cc1 [Compound T6, 7-Chloro-4-{[1-(4-fluorophenyl)-1H-1,2,3-triazol-4-yl]methoxy} quinoline]	~57.9 µM		
O=[N+]([O-])c1ccc(-n2cc(COc3ccnc4cc(Cl)ccc34)nn2)cc1 [Compound T7, 7-Chloro-4-{[1-(4-nitrophenyl)-1H-1,2,3-triazol-4-yl]methoxy} quinoline]	49.9 µM	few new rings	
COc1ccc(-n2cc(COc3ccnc4cc(Cl)ccc34)nn2)cc1 [Compound T8, 7-Chloro-4-{[1-(4-methoxyphenyl)-1H-1,2,3-triazol-4-yl]methoxy} quinoline]	51.7 µM		
Cc1ccccc1-n1cc(COc2ccnc3cc(Cl)ccc23)nn1 [Compound T9, 7-Chloro-4-{[1-(2-methylphenyl)-1H-1,2,3-triazol-4-yl]methoxy} quinoline]	147 µM		
Clc1ccc2c(OCc3cn(-c4ccccc4)nn3)ccnc2c1 [Compound T10, 7-Chloro-4-[(1-phenyl-1H-1,2,3-triazol-4-yl)methoxy] quinoline]	~57.6 µM		
